CR mimetic SO = reduction of superoxide in aged yeast, primary screen, HTS; S. cerevisiae aged cells, superoxide DHE fluorescence; stronger effect = lower value; superoxide response (% of plate mean), % at 10 µM; actives 0.18% (n = 330,000);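 active = superoxide response under a set limit, about three screen SD below normal, cut at about 65% in these data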;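 also: yeast aged for seven days with compound at 30 °C before DHE staining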
Lipid droplet = inhibitors of hepatocyte lipid droplet formation, primary screen, imaging, high-throughput imaging, BODIPY stain; AML12 mouse hepatocytes, oleate lipid droplets; inhibition, % at 6.5 µM; actives 0.4% (n = 240,000);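 active = lipid droplet intensity inhibited by at least 50%, with more than 500 cells counted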
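Assay system: AML12 mouse liver cells | Compound dosing: One dose, 6.5 µM compound | Read-out basis: Droplet intensity reduction, % inhibition | Measured by: Fluorescence imaging, 20x objective, two fields per well | Schedule: Overnight treatment with compound plus oleate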
SMARCA2 act = SMARCA2 (BRM) function activators, primary screen, cell-based, luminescence, high throughput; MG213 cells, MMTV-luciferase reporter, dexamethasone, overnight; activation, % at 9.1 µM; actives 1% (n = 370,000); AID 652017, 2013; in the data active = activation above about 7.8%
SR-BI DiI inh = inhibitors of SR-BI mediated HDL lipid uptake, primary screen, ldlA[mSR-BI] cells, fluorescence, single point; AID 488896, 2010; inhibition, % at 12.5 µM; Scavenger receptor class B member 1 (Mus musculus), Q61009; actives 0.96% (n = 320,000); ldlA[mSR-BI] CHO cells, DiI-HDL uptake fluorescence, 3 h;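 active = mean replicate inhibition of at least 70% and a set share of replicates each scoring 70 or more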
Target sequence (Q61009 whole entry, looked up): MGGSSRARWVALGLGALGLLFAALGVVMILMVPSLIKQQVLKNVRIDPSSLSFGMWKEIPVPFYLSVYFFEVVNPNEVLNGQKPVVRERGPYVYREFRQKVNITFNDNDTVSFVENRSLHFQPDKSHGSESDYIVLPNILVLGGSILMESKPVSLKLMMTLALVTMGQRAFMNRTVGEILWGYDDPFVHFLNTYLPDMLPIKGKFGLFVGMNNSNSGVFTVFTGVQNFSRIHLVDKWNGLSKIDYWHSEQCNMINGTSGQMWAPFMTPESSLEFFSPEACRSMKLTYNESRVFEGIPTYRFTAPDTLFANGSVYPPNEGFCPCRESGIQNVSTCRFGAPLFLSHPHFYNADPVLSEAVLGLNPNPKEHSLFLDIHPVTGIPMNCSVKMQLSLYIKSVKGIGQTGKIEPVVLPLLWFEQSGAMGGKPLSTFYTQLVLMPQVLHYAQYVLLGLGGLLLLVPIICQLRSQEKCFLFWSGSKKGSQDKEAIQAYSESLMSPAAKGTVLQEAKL
AHR activator = AHR activators, primary screen, cell-based, luminescence, luciferase reporter, human; actives 2.5% (n = 320,000); Aryl hydrocarbon receptor (Homo sapiens), P35869; AHR-responsive luciferase reporter cells; activation, % at 5 µM; in the data active = activation above about 47%
SR-BI uptake up = activators of SR-BI mediated DiI-HDL uptake, primary screen, ldlA[mSR-BI] CHO cells, DiI fluorescence | 3 h; 100 = double the neutral-control signal | AID 504775, 2011 | activation, % at 12.5 µM | actives 0.096% (n = 320,000);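 active = mean replicate activation of at least 60% and every replicate at or above 60%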
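Assay system: CHO ldlA[mSR-BI] cells, LDL receptor-null, SR-BI overexpressing; medium: Ham's F12 with 0.5% BSA, HEPES 25 mM, pH 7.4; also added: DiI-HDL 10 µg/mL; timing: 3 h uptake period with compound, 37 °C; signal: DiI fluorescence, bottom read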
Of the large screens only hits and unclear results are named; the others gave an inactive call. Hits are enriched below; roughly 4.3% of the tested compounds scored in any of these assays.

COC(=O)[C@]12C[C@H](CC(=O)NCC34CC5CC(CC(C5)C3)C4)C(=O)N(Cc3ccccc3)C1=C[C@H](C1CCCC1)O[C@@H]2C	none (no result: CR mimetic SO, Lipid droplet, SR-BI DiI inh, AHR activator, SR-BI uptake up)
Cc1ccccc1C(=O)NC(=S)Nc1ccccc1N1CCCC1	AHR activator 50
O[C@H](COc1ccc(OC(F)(F)F)cc1)CN1CCC(C(O)(c2ccccc2)c2ccccc2)CC1	none (no result: CR mimetic SO, Lipid droplet, SR-BI DiI inh, AHR activator, SR-BI uptake up)
Cc1ccc(Nc2nc3ccccc3n3cnnc23)cc1C	none (no result: Lipid droplet)
Clc1ccccc1-c1nnc2sc(-c3cccs3)nn12	AHR activator 71 (no result: Lipid droplet)
Nc1nc2ccccc2[nH]1	none (no result: AHR activator)
COc1ccc(-c2cc(NC(=O)Cc3c[nH]c4ccccc34)ccc2Nc2cccnc2)cc1F	none (no result: CR mimetic SO, Lipid droplet, SR-BI DiI inh, AHR activator, SR-BI uptake up)
CCOC(=O)c1cc(-c2cccc(C(F)(F)F)c2)nc2nc(SC)[nH]c(=O)c12	none
O=C(NCCCn1ccnc1)c1ccccc1Cl	none
Cc1ccc(NC(=O)c2ccc(OCc3c(C)noc3C)cc2)cc1C	SR-BI DiI inh 89 (no result: Lipid droplet)
C=CCOc1c(Br)cc(/C=N/n2c(CC)n[nH]c2=S)cc1Br	AHR activator 68
COc1ccc(C2=NN(C(C#N)c3ccc(OC)cc3)C(c3ccccc3)C2)cc1 (configuration not stated)	AHR activator 54
COc1ccc(C(=O)Nc2nc3cc(OC)c(OC)cc3c(=O)[nH]2)cc1	SR-BI DiI inh 86
Cc1cc(Nc2cc(Cl)cc(Cl)c2)cc(=O)n1-c1cc(Cl)cc(Cl)c1	none (no result: CR mimetic SO, Lipid droplet, SR-BI DiI inh, AHR activator, SR-BI uptake up)
Cn1c(=O)c([N+](=O)[O-])c(NCc2ccccc2Cl)c2ccccc21	none
COc1ccc(N=C2S/C(=C\c3ccc(OC(C)C(=O)O)c(OC)c3)C(=O)N2CCc2c[nH]c3ccccc23)cc1 (configuration not stated)	SR-BI DiI inh 75 (no result: CR mimetic SO, AHR activator)
Cc1cccc(-c2nc(NCCCN(C)C)c3ccccc3n2)c1	none
CC(C)n1nc(Cc2cccc3ccccc23)c(C#N)c1N	AHR activator 62 (no result: Lipid droplet)
COc1ccccc1C(=O)NC(=S)Nc1ccccc1N1CCCC1	SR-BI DiI inh 75, AHR activator 53
CCn1c(=O)[nH]c2cc(C(=O)Nc3cc(C)cc(C)c3)ccc2c1=O	SR-BI DiI inh 72
Cc1cc(C(=O)N/N=C/c2c(C)[nH]c3ccccc23)n[nH]1	none
O=C1/C(=C/c2ccc(N3CCOCC3)o2)SC(=Nc2ccccc2)N1CCc1c[nH]c2ccccc12	SR-BI DiI inh 87 (no result: Lipid droplet, SMARCA2 act)
COC(=O)c1cn(NC(=O)c2cc(OC)cc(OC)c2)c(=O)c2ccccc12	none (no result: Lipid droplet)
Cc1nc(N2CCC(C)CC2)c2c(C)c(C(=O)Nc3cccc(C(F)(F)F)c3)sc2n1	SR-BI DiI inh 87
COC(=O)C1CN(Cc2ccccc2)CCS(=O)(=O)N1Cc1cccc(Cl)c1 (configuration not stated)	none (no result: CR mimetic SO, Lipid droplet, SR-BI DiI inh, AHR activator, SR-BI uptake up)
Cc1cc(=O)oc2c1c(C)nn2-c1cccc(Cl)c1	AHR activator 71
O=C(NCCCn1ccnc1)c1csc2ccccc12	AHR activator 52 (no result: SR-BI DiI inh, SR-BI uptake up)
COc1ccccc1C(=O)NC(=S)Nc1ccc(N2CCCC2)cc1	AHR activator 85
COc1ccc(OC)c(-c2cc(C(=O)Nc3cc(C)n(Cc4ccc(Cl)cc4)n3)no2)c1	SR-BI DiI inh 89 (no result: Lipid droplet)
COCCN=c1scc(-c2ccccc2)n1/N=C/c1c[nH]c2ccccc12	SR-BI DiI inh 83, AHR activator 55
Cc1c(C(=N)C(C#N)C#N)c(=N)oc2c1ccc1ccccc12	AHR activator 65
O=C(NC(=S)Nc1ccccc1N1CCOCC1)c1ccc(Br)cc1	AHR activator 55
CCOC(=O)c1sc(NC(=O)c2c(C)nn(Cc3ccccc3)c2C)cc1C	SR-BI DiI inh 82
COC(=O)[C@]12C[C@H](CC(=O)N3CCCCC3)C(=O)N(Cc3ccc(Cl)cc3Cl)C1=C[C@H](C(C)C)O[C@@H]2C1CC1	none (no result: CR mimetic SO, Lipid droplet, SR-BI DiI inh, AHR activator, SR-BI uptake up)
COC(=O)CSc1nnc(-c2ccc(NS(=O)(=O)c3c(C(C)C)cc(C(C)C)cc3C(C)C)cc2)o1	none (no result: CR mimetic SO, Lipid droplet, SR-BI DiI inh, AHR activator, SR-BI uptake up)
Cc1cc(C(=O)N/N=C/c2c3ccccc3cc3ccccc23)n[nH]1	AHR activator 98
Cc1cccnc1N=O	none (no result: CR mimetic SO, Lipid droplet, SR-BI DiI inh, AHR activator, SR-BI uptake up)
Cc1cccc(N2CCN(C(=O)C3CCN(c4ncnc5c4nc4n5CCCCC4)CC3)CC2)c1C	SR-BI DiI inh 74
Cc1cccc(Nc2nnc(-c3ccc(N4CCOCC4)c([N+](=O)[O-])c3)c3ccccc23)c1	SR-BI DiI inh 73
N#Cc1cc2cc3c(cc2nc1SCC(=O)N1CCOCC1)OCO3	none (no result: SR-BI DiI inh, SR-BI uptake up)
COc1cc(C(=O)NCCOc2ccc(Cl)cc2)ccc1OCc1c(C)noc1C	SR-BI DiI inh 84 (no result: Lipid droplet)
O=C(C1CCN(c2ncnc3c2nc2n3CCCCC2)CC1)N1CCN(c2ccccc2F)CC1	none
Cc1cc(SC#N)cc(C)c1NC(=O)CCl	none
CN(C)CCN(C(=O)c1ccc(S(=O)(=O)N(C)c2ccccc2)cc1)c1nc2cc3c(cc2s1)OCO3	none
COc1ccc(Cl)cc1NC(=O)Nc1cc(C)on1	AHR activator 55
COC(=O)C[C@H]1CC[C@@H]2[C@H](COc3ccc(NC(=O)C(C)C)cc3C(=O)N2C)O1	none (no result: CR mimetic SO, Lipid droplet, SR-BI DiI inh, AHR activator, SR-BI uptake up)
Cc1nc(Nc2ccc3c(c2)OCO3)c2oc3ccccc3c2n1	AHR activator 65 (no result: Lipid droplet)
CCN(C(=O)c1cn(C)c(=O)c2cc(OC)c(OC)cc12)c1cc(OC)ccc1OC	SR-BI uptake up 67 (no result: Lipid droplet)
COC(=O)[C@]12C[C@H](CC(=O)NCc3ccc(C)o3)C(=O)N(CCC3=CCCCC3)C1=C[C@H](C(C)C)O[C@@H]2C1CC1	none (no result: CR mimetic SO, Lipid droplet, SR-BI DiI inh, AHR activator, SR-BI uptake up)
COc1ccc(O)c(/C=N/NC(=O)c2cccc(N3CCCC3=O)c2)c1	SR-BI DiI inh 89
Cc1ccccc1CN1CCCCC(NC(=O)Nc2ccccc2)C1=O (configuration not stated)	none (no result: CR mimetic SO, Lipid droplet, SR-BI DiI inh, AHR activator, SR-BI uptake up)
O=C(N/N=C/c1ccco1)c1cccc(NC(=O)c2cccc(Cl)c2)c1	AHR activator 55
COc1ccc(Nc2nc3ccccc3n3cnnc23)cc1	AHR activator 72
CCOC(=O)/C(=C/C=C1\Sc2ccccc2N1CC)C(C)=O	none (no result: SMARCA2 act)
CN(C(=O)[C@H]1O[C@@H](n2cnc(C(N)=O)n2)[C@H](O)[C@@H]1O)c1ccccc1	none (no result: CR mimetic SO, Lipid droplet, SR-BI DiI inh, AHR activator, SR-BI uptake up)
O=c1c2c(nc3cc(-c4ccc(F)cc4)[nH]n13)CCCC2	none (no result: Lipid droplet)
C[C@H]1CN(C(=O)OC(C)(C)C)CCN1c1ccc(Br)c(C#N)c1	none (no result: CR mimetic SO, Lipid droplet, SR-BI DiI inh, AHR activator, SR-BI uptake up)
O=C(O)c1cc(N2CCOCC2)nc2ccccc12	none
N#CC1=C(N)Oc2n[nH]c(-c3ccccc3)c2C1c1cccnc1 (configuration not stated)	none
O=C1c2ccccc2NC(c2cccc(O)c2)N1Cc1ccco1 (configuration not stated)	AHR activator 48
CCCCN1CC[C@H](C)Oc2cc(Br)ccc2S1(=O)=O	none (no result: CR mimetic SO, Lipid droplet, SR-BI DiI inh, AHR activator, SR-BI uptake up)
COc1ccc2oc(/C=C/N(C)C)c(C(=O)c3ccc(Cl)cc3)c2c1	SR-BI DiI inh 78 (no result: Lipid droplet)
Cc1cc(=O)[nH]c(SCC(=O)Nc2cccc(Cl)c2F)n1	none (no result: CR mimetic SO, Lipid droplet, SR-BI DiI inh, AHR activator, SR-BI uptake up)
O=C(N[C@H](Cc1ccccc1)C(=O)N1CCN(CC(=O)N2CCCC2)CC1)[C@H]1O[C@@H](n2ccc(=O)[nH]c2=O)[C@H](O)[C@@H]1O	none (no result: CR mimetic SO, Lipid droplet, SR-BI DiI inh, AHR activator, SR-BI uptake up)

Compound activity: PubChem BioAssay, several laboratories
